Experimental data: ChEMBL document CHEMBL4196202, “Discovery and Structure-Based Optimization of Benzimidazole-Derived Activators of SOS1-Mediated Nucleotide Exchange on RAS” (J Med Chem, 2018)
Converted amounts (≈) assume the structure as drawn. The source made the active and inactive calls. The rule behind the calls is not given here.

Tests used:
[1] = target: T1, Son of sevenless homolog 1 (Homo sapiens) (UniProt Q07889); test: Biphasic activity at of SOS1 in human HeLa cells expressing wild type KRAS assessed as induction of ERK1/2 T202/Y204 phosphorylation at 1.5 to 100 uM (lower range) incubated for 30 mins by In-cell Western assay; type: cell-based
T1 sequence (whole entry): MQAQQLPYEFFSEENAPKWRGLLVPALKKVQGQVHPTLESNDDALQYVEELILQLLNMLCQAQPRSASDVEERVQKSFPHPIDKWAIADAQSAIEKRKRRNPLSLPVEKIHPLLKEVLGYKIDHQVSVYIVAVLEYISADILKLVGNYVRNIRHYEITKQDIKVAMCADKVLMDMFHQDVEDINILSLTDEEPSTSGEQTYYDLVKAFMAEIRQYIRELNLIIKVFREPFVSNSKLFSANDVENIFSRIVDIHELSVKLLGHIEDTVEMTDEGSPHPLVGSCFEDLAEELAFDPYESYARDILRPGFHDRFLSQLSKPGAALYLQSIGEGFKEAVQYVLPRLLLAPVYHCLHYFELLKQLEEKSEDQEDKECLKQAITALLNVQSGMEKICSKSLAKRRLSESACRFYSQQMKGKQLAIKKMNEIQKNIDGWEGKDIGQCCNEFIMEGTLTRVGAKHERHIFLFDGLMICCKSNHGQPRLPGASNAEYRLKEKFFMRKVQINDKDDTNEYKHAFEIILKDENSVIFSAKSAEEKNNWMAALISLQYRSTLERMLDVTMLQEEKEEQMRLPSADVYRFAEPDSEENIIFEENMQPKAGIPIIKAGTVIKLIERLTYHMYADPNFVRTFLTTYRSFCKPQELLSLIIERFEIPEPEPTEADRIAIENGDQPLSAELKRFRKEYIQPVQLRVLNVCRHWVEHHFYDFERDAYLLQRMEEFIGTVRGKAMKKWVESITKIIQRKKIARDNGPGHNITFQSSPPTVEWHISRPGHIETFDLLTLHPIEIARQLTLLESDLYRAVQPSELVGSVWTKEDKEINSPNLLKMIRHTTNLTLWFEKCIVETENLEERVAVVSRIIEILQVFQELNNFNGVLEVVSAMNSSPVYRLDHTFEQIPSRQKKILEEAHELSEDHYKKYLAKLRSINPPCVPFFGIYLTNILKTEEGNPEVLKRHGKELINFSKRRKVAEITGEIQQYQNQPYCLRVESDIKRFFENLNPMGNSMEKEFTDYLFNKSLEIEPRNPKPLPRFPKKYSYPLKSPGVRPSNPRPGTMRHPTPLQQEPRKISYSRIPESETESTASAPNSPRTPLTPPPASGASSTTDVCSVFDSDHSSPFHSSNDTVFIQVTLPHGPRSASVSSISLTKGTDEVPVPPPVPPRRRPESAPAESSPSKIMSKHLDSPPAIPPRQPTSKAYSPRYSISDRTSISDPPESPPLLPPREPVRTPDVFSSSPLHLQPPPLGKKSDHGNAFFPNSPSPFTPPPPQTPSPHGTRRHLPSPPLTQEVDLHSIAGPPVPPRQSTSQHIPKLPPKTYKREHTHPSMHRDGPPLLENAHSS

[2] = target: T1, Son of sevenless homolog 1 (Homo sapiens); test: Activation of SOS1 in human NCI-H727 cells expressing KRAS G12V mutant assessed as induction of ERK1/2 T202/Y204 phosphorylation at 1.5 to 100 uM (higher range) incubated for 30 mins by In-cell Western assay; type: cell-based
[3] = target: T2, Son of sevenless homolog 1 (Homo sapiens, UniProt Q07889); test: Activation of SOS1 in human HeLa cells expressing wild type KRAS assessed as induction of ERK1/2 T202/Y204 phosphorylation incubated for 30 mins by In-cell Western assay; type: cell-based
T2 sequence (Q07889 whole entry): T1 sequence (whole entry)

[4] = target: T1, Son of sevenless homolog 1 (Homo sapiens); test: Biphasic activity at of SOS1 in human HeLa cells expressing wild type KRAS assessed as reduction in ERK1/2 T202/Y204 phosphorylation at 1.5 to 100 uM (higher range) incubated for 30 mins by In-cell Western assay; type: cell-based
[5] = target: T1, Son of sevenless homolog 1 (Homo sapiens); test: Activation of SOS1 in human NCI-H727 cells expressing KRAS G12V mutant assessed as induction of ERK1/2 T202/Y204 phosphorylation at 1.5 to 100 uM (lower range) incubated for 30 mins by In-cell Western assay; type: cell-based
[6] = target: T2, Son of sevenless homolog 1; test: Binding affinity to human recombinant N-terminal His6-tagged SOS1 (564 to 1049 residues) expressed in BL21-RIL Escherichia coli by fluorescent probe S3 based fluorescence polarization anisotrophy saturation binding assay
How it was run: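 SOS1cat (aa 564–1049) was titrated in a 16-point, 3-fold series from 10 μM top against 50 nM fluorescein probe S3. Buffer was 20 mM Tris-HCl pH 7.5, 50 mM NaCl, 1 mM magnesium chloride. Fluorescence anisotropy was read and Kd reported as mean ± SD of at least three independent experiments.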

[7] = target: T1, Son of sevenless homolog 1 (Homo sapiens); test: Activation of SOS1 in human HeLa cells expressing wild type KRAS assessed as increase in RAS-GTP levels at 0.3 to 30 uM incubated for 10 mins by active RAS pull-down assay; type: cell-based
How it was run: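 HeLa cells seeded to reach 70% confluency after 24 h, then treated. RAS-GTP was captured by a RAF1-RBD active RAS pull-down kit, resolved by SDS-PAGE, blotted to PVDF and probed with pan-RAS antibody. Total RAS and α-tubulin inputs served as loading controls. Detection was by fluorescent secondary antibody on an Odyssey imager.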

[8] = target: Son of sevenless homolog 1 (Homo sapiens, UniProt Q07889); test: Activation of SOS1 in human NCI-H727 cells expressing KRAS G12V mutant assessed as induction of ERK1/2 T202/Y204 phosphorylation incubated for 30 mins by In-cell Western assay; type: cell-based
[9] = Aqueous solubility in pH 6.8 buffer at 1 mg/mL by HPLC/DAD-UV assay; type: physicochemical
How it was run: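 Solid compound was dispensed at 1 mg/mL into McIlvaine buffer pH 6.8, with a reference dissolved in acetonitrile/water 1:1 (v/v). Dissolved concentration was quantified by HPLC-DAD-UV. Single experiment.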

[10] = target: T1, Son of sevenless homolog 1 (Homo sapiens); test: Activation of SOS1 in human HeLa cells expressing wild type KRAS assessed as increase in RAS-GTP levels at 0.3 uM incubated for 10 mins by active RAS pull-down assay; type: cell-based
[11] = target: T1, Son of sevenless homolog 1 (Homo sapiens); test: Activation of SOS1 in human HeLa cells expressing wild type KRAS assessed as induction of ERK1/2 T202/Y204 phosphorylation at 1.5 to 100 uM incubated for 30 mins by In-cell Western assay
[12] = target: T1, Son of sevenless homolog 1 (Homo sapiens); test: Activation of SOS1 in human HeLa cells expressing wild type KRAS assessed as increase in RAS-GTP levels at 10 to 30 uM incubated for 10 mins by active RAS pull-down assay; type: cell-based
How it was run: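 HeLa cells, STR-authenticated and mycoplasma-negative, were passaged at least twice after thaw (25 passages maximum). They were seeded to reach 70% confluency after 24 h, then treated. Active RAS-GTP was captured by RAF1-RBD pull-down and detected by SDS-PAGE and western blot with a pan-RAS antibody and a fluorescent secondary, read on an Odyssey imager. Total RAS and α-tubulin in the input served as loading controls.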

| Structure (SMILES) | Activity [1] | Activity [2] | EC50 [3] [µM] | Activity [4] | Activity [5] | Kd [6] [µM] | Activity [7] | EC50 [8] [µM] | solubility [9] [µg/mL] | Activity [10] | Activity [11] | Activity [12] |
| --- | --- | --- | --- | --- | --- | --- | --- | --- | --- | --- | --- | --- |
| Cc1cc(Cn2c(N3CC4(CNC4)C3)nc3c(-c4cncnc4C)cc(Cl)cc32)cc(C)c1F | Active | Active | 11.4 | Active | Active | 0.016 | Active | 15.7 | 3 (≈ 6.29 µM) |  |  |  |
| Cc1cc(Cn2c(N3CC4(CNC4)C3)nc3c(N4CCN(C)CC4)cc(Cl)cc32)cc(C)c1F | Active | Active | 5.9 | Active | Active | 0.044 |  | 10 | > 110 | Active | Active | Active |
